Where two headings read alike, the source gives them in different places.
Key:
human CB2 receptors = conditions: cited from earlier work
rat CB2 receptors [1] = conditions: cited from earlier work
[2] = tested on: rats with spinal nerve ligation; assay: Tactile allodynia, lumbar 5-6 spinal nerve ligation neuropathic pain model; type: in vivo, rat; conditions: for Effect on tactile allodynia: several doses
Outline: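 Male Sprague-Dawley rats (120–150 g). Under isoflurane in 100% O2, the left L6 transverse process was removed and the left L5 and L6 spinal nerves were tightly ligated with 6-0 silk. Neuropathy was confirmed by daily von Frey paw-withdrawal thresholds after ≥30 min acclimation on wire mesh. Compounds were given IP; AM630 (5 mg/kg IP) was given 15 min before the test compound. n = 6–12 per group.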

mouse CB2 receptors = conditions: cited from earlier work
human CB2 receptor [3] = molecular target: T1, human CB2 receptor (Homo sapiens, UniProt P34972); conditions: cited from earlier work
human CB2 receptor [4] = molecular target: T1, human CB2 receptor; conditions: cited from earlier work; remark: listed apart in the source
human CB2 receptor [5] = molecular target: T1, human CB2 receptor; conditions: cited from earlier work; remark: listed apart in the source
human CB2 receptor [6] = molecular target: T1, human CB2 receptor; conditions: cited from earlier work; remark: listed apart in the source
[7] = tested on: rodents with spinal nerve ligation; conditions: cited from earlier work
rat CB2 receptors [8] = conditions: cited from earlier work; remark: listed apart in the source
rat CB2 receptor [9] = molecular target: T2, rat CB2 receptor (Rattus norvegicus, UniProt Q9QZN9); assay: GTPγ[35S] functional assay, rat CB2; type: biochemical
T2 sequence (Q9QZN9 1-360): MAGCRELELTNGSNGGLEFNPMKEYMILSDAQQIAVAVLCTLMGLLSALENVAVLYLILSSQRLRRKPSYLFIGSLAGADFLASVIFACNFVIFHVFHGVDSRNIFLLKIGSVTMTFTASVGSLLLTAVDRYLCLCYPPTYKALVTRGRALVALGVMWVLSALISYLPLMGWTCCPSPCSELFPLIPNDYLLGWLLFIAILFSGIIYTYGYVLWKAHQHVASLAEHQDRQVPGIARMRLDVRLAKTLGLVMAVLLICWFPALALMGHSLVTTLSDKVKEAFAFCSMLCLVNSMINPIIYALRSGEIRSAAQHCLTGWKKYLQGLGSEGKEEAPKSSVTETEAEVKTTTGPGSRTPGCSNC

rat CB2 receptor [10] = molecular target: T2, rat CB2 receptor; assay: cAMP activation assay, rat CB2; type: cell-based
human CB1 receptor [11] = molecular target: T3, human CB1 receptor (Homo sapiens, UniProt P21554); assay: GTPγ[35S] functional assay, human CB1; type: biochemical
[12] = tested on: paclitaxel-treated CB2^−/− mice; assay: Tactile allodynia, paclitaxel-induced neuropathic pain model in CB2^−/− mice; type: in vivo, mouse; conditions: 10 mg/kg IP
Outline: (§1)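 Male CB2+/+ or CB2−/− mice (20–25 g), bred and genotyped in-house, were used in a paclitaxel-induced neuropathy model. Once allodynia was established, the test compound was given at 10 mg/kg IP. Tactile paw-withdrawal thresholds were measured with von Frey filaments after ≥30 min acclimation on a wire-mesh floor; n = 5 per group.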

human CB2 receptor [13] = molecular target: T1, human CB2 receptor; assay: GTPγ[35S] functional assay, human CB2; type: biochemical
human CB1 receptor [14] = molecular target: T3, human CB1 receptor; assay: Radioligand competitive binding assay, human CB1; conditions: Mean Ki Human CB1, [3H]CP 55,940 was used (footnote b)
rat CB1 receptor [15] = molecular target: T4, rat CB1 receptor (Rattus norvegicus, UniProt P20272); assay: cAMP activation assay, rat CB1; type: cell-based
rat CB2 receptors [16] = assay: Erk1/2; type: cell-based
rat CB1 receptor [17] = molecular target: T4, rat CB1 receptor; assay: Radioligand competitive binding assay, rat CB1
rat CB2 receptor [18] = molecular target: T2, rat CB2 receptor; assay: Radioligand competitive binding assay, rat CB2
[19] = tested on: paclitaxel-treated CB2^+/+ mice; assay: Tactile allodynia, paclitaxel-induced neuropathic pain model in CB2^+/+ mice; type: in vivo, mouse; conditions: 10 mg/kg IP
Outline: as §1

naïve rats [20] = conditions: 15 mg/kg IP; historical data ref 24; cited from earlier work
rat CB1 receptor [21] = molecular target: T4, rat CB1 receptor; assay: GTPγ[35S] functional assay, rat CB1; type: biochemical
human CB2 receptor [22] = molecular target: T1, human CB2 receptor; assay: Radioligand competitive binding assay, human CB2
paclitaxel-treated rats = assay: Tactile allodynia, paclitaxel-induced neuropathic pain model in rats; type: in vivo, rat; conditions: IP
Outline: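 Male Sprague-Dawley rats (120–150 g) received paclitaxel 1.0 mg/kg IP daily for 4 days (cumulative 4 mg/kg) in 10% Cremophor EL in saline, 1 mL/kg. Baseline was taken on day 0, then daily von Frey hind-paw thresholds (≥30 min acclimation on wire mesh) until neuropathy was confirmed. The test compound was given IP, compared with vehicle-treated rats; n = 5 per group. Values were expressed as %MPE and AUC.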

naïve rats [23] = assay: Open-field chamber testing; type: in vivo, rat; conditions: 1 mg/kg IP
central nervous system = conditions: IP; cited from earlier work

T4 sequence (P20272 whole entry): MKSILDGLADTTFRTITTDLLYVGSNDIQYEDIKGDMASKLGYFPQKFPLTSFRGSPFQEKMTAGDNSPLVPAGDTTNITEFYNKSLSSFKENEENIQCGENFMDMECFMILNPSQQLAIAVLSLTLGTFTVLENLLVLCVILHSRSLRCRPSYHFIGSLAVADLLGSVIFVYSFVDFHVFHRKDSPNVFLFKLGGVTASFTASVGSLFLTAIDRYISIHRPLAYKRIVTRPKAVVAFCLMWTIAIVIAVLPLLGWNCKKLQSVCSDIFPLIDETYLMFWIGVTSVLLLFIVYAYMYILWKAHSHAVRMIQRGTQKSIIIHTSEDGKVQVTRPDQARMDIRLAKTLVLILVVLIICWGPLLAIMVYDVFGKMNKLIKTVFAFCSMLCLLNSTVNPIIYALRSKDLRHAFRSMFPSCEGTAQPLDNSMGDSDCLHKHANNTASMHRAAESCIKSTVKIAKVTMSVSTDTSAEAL
T1 sequence (P34972 whole entry): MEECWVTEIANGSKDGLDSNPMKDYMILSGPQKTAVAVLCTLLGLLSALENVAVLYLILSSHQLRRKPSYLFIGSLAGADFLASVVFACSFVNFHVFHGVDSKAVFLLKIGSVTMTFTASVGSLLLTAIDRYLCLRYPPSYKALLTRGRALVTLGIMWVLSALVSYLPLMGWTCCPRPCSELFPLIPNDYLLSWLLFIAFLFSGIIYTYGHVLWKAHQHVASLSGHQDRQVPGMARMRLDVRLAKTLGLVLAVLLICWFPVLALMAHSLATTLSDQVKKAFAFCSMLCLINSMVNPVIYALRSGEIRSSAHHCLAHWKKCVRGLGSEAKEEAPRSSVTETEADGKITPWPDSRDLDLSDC
T3 sequence (P21554 whole entry): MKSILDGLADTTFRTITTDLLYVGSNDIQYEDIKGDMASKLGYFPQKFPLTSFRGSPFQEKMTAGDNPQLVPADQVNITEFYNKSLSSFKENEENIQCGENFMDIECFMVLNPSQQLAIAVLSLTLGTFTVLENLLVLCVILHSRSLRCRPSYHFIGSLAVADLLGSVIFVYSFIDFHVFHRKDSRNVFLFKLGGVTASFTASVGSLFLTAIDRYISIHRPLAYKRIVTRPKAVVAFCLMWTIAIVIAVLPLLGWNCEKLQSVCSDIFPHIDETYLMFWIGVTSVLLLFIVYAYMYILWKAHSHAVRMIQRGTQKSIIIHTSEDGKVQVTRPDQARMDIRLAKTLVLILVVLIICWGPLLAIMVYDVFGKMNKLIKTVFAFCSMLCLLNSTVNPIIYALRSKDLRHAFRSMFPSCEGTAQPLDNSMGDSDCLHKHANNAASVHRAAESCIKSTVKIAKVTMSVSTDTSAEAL

Structure (SMILES): CN1CCCCC1Cn1cc(C(=O)c2cc([N+](=O)[O-])ccc2I)c2ccccc21 (single isomer, unassigned; (+)) [(+)AM1241]
- Functional character at human CB2 (human CB2 receptors): protean agonists
- Functional character at rat CB2 (rat CB2 receptors [1]): protean agonists

Structure (SMILES): COc1ccc(C(=O)c2c(C)n(CCN3CCOCC3)c3cc(I)ccc23)cc1 [AM630, reference compound]
- Effect on paw withdrawal threshold, given alone ([2]; 5 mg/kg IP): had no effect

Structure (SMILES): CN1CCCCC1Cn1cc(C(=O)c2cc([N+](=O)[O-])ccc2I)c2ccccc21 (centres unmarked) [AM1241, (2-iodo-5-nitrophenyl)-[1-(1-methylpiperidin-2-ylmethyl)-1H-indol-3-yl]methanone]
- Functional behaviour in cAMP inhibition assays, mouse CB2 (mouse CB2 receptors): inverse agonist
- Functional behaviour in cAMP inhibition assays, human CB2 (human CB2 receptor [3]): agonist
- Functional behaviour in cyclase assays (human CB2 receptor [4]): neutral antagonist
- Functional behaviour in cyclase assays at lower forskolin concentrations (human CB2 receptor [4]; lower forskolin concentrations): agonist
- Functional behaviour in Erk activation assays (human CB2 receptor [5]): apparent agonist
- Functional behaviour in fluorometric image plate reader functional assays (human CB2 receptor [6]): apparent antagonist
- Effect on tactile allodynia [7]: attenuated tactile allodynia in a dose-related manner
- Functional behaviour in cAMP inhibition assays, rat CB2 (rat CB2 receptors [8]): inverse agonist

Structure (SMILES): CCCCCCC(C)(C)c1ccc([C@@H]2C[C@H](O)CC[C@H]2CCCO)c(O)c1 [CP 55,940, reference compound]
- Functional behaviour in GTPγ[35S] assay, rat CB2 (rat CB2 receptor [9]): agonist activity
- EC50 (rat CB2 receptor [9]; read-out: GTPγ[35S] functional assays Rat CB2 EC50, agonism): 2.3 ± 1.8 nM
- GTPγ[35S] functional assays Rat CB2 Emax (rat CB2 receptor [9]; relative to efficacy of CP 55,940): 112%
- Functional behaviour in cAMP activation assay, rat CB2 (rat CB2 receptor [10]): strong agonist activity
- cAMP activation assays Rat CB2 Emax (rat CB2 receptor [10]; forskolin 10 µM, NA = not active at 1 µM): 100%

Structure (SMILES): COc1ccc2c(c1)c(CCN1CCOCC1)c(C)n2C(=O)c1cccc(Cl)c1Cl [L768242]
- Functional character at human CB2 (human CB2 receptors): protean agonists
- Functional character at rat CB2 (rat CB2 receptors [1]): protean agonists

Structure (SMILES): CCCCCCN1C(=O)/C(=N\NC(=O)c2ccccc2)c2ccccc21 [MDA19, N′-[(3Z)-1-(1-hexyl)-2-oxo-1,2-dihydro-3H-indol-3-ylidene]benzohydrazide]
- EC50 (rat CB2 receptor [9]): 19.7 ± 14 nM
- Functional behaviour in GTPγ[35S] assay, rat CB2 (rat CB2 receptor [9]): inverse agonist
- Emax (rat CB2 receptor [9]; read-out: GTPγ[35S] functional assays Rat CB2 Emax): -42%
- EC50 (human CB1 receptor [11]): 922 ± 56 nM
- Functional behaviour in GTPγ[35S] assay, human CB1 (human CB1 receptor [11]): agonist
- Emax (human CB1 receptor [11]; read-out: GTPγ[35S] functional assays Human CB1 Emax): 64.5%
- Effect on mechanical allodynia [12]: had no effect
- EC50 (human CB2 receptor [13]): 83 ± 19 nM
- Functional behaviour in GTPγ[35S] assay, human CB2 (human CB2 receptor [13]): agonist
- Emax (human CB2 receptor [13]; read-out: GTPγ[35S] functional assays Human CB2 Emax): 65.4%
- Ki (human CB1 receptor [14]): 150 nM
- EC50 (rat CB1 receptor [15]): 814 ± 83 nM
- Functional behaviour in cAMP activation assay, rat CB1 (rat CB1 receptor [15]): agonist
- Emax (rat CB1 receptor [15]; read-out: cAMP activation assays Rat CB1 Emax): 89%
- Activation of Erk1/2 after PTX (rat CB2 receptors [16]; 200 ng/mL PTX 16 hours before 10 µM MDA19): blocked
- Functional behaviour in Erk1/2 activation (phosphorylation of Erk1/2) (rat CB2 receptors [16]; 10 µM, 30 minutes, CHO-rCB2 cells): behaved as an agonist and induced phosphorylation of Erk1/2
- Activation of Erk1/2 after AM630 (rat CB2 receptors [16]; 20 µM AM630 30 minutes before 10 µM MDA19): blocked
- Ki (rat CB1 receptor [17]): 1130 ± 574 nM
- Functional behaviour in cAMP activation assay, rat CB2 (rat CB2 receptor [10]): no activity
- Ki (rat CB2 receptor [18]): 16.3 ± 2.1 nM
- Affinity ratio rat CB2 over rat CB1 (rat CB2 receptor [18]; from Ki values): ~70 fold
- Antiallodynic effects compared with 1 mg/kg WIN 55,212-2 IP ([2]; 15 mg/kg IP): not significantly different
- Antiallodynic effect, area under the curve ([2]; 15 mg/kg versus 5 mg/kg or vehicle): significantly (P < 0.01) greater antiallodynic effect
- Effect on tactile allodynia ([2]; IP): attenuated tactile allodynia in a dose-related manner
- Antiallodynic effect after pretreatment with AM630 ([2]; MDA19 10 mg/kg IP, AM630 5 mg/kg IP 15 minutes before, P < 0.05): significantly reversed
- Efficacy in attenuating tactile allodynia ([2]; after a 15 mg/kg dose IP): 70% ± 10%
- Effect on mechanical allodynia [19]: suppressed mechanical allodynia
- Time of peak effect for reversing mechanical allodynia [19]: 30 min
- Effect on exploratory behavior (distance traveled, ambulatory time, vertical movements, zone entries) (naïve rats [20]): had no effect on exploratory behavior
- EC50 (rat CB1 receptor [21]): 427 ± 35 nM
- Functional behaviour in GTPγ[35S] assay, rat CB1 (rat CB1 receptor [21]): agonist
- Emax (rat CB1 receptor [21]; read-out: GTPγ[35S] functional assays Rat CB1 Emax): 54%
- Ki (human CB2 receptor [22]): 43.3 ± 10.3 nM
- Effect on mechanical allodynia (paclitaxel-treated rats; versus vehicle-treated rats): suppressed mechanical allodynia
- %MPE paw withdrawal threshold AUC versus vehicle (paclitaxel-treated rats; n = 5 per group): significantly different (P < 0.05)

Structure (SMILES): Cc1c(C(=O)c2cccc3ccccc23)c2cccc3c2n1[C@H](CN1CCOCC1)CO3 [WIN 55,212-2, reference compound]
- Effect on exploratory behavior (distance traveled, ambulatory time, vertical movements, zone entries) (naïve rats [23]): significantly decreased exploratory behavior
- Adverse effects ([2]; 3 mg/kg IP): immobility and increased sensitivity to noise and handling
- Effect on tactile allodynia ([2]; IP): attenuated tactile allodynia in a dose-related manner
- ED50 tactile allodynia ([2]; IP, at 15 minutes, 95% CI = 0.5–0.9 mg/kg): 0.7 mg/kg
- Doses with adverse effects in the central nervous system (central nervous system): > 1 mg/kg

Structure (SMILES): O=C(CCCN1CCC(O)(c2ccc(Cl)cc2)CC1)c1ccc(F)cc1 [haloperidol]
- Effect on exploratory behavior (distance traveled, ambulatory time, vertical movements, zone entries) (naïve rats [23]): significantly decreased exploratory behavior

Reference: publication PMC3253719 (Anesthesia and Analgesia, 2010)
